Data published in ChEMBL document CHEMBL4828721, “Substituted dienes prepared from betulinic acid - Synthesis, cytotoxicity, mechanism of action, and pharmacological parameters” (Eur J Med Chem, 2021).
pIC50: −log10 of the molar value. The source made the active and inactive calls. The rule behind the calls is not given here.

Columns and labels:
[1] = test system: CCRF-CEM; assay: Induction of mitotic arrest in human CCRF-CEM cells assessed as phosphorylation of histone H3 at Ser10 at IC50 measured after 24 hrs by propidium iodide staining based flow cytometry analysis (Rvb= 1.72%); type: functional
[2] = test system: CCRF-CEM; assay: Induction of apoptosis in human CCRF-CEM cells assessed as activation of caspase 8 at 5 times IC50 measured after 24 hrs by western blot analysis; type: functional, cell-based
How it was run: (§1)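 Protein (15 µg/lane) was resolved by 10% SDS-PAGE and transferred to nitrocellulose. Blocked in 5% milk/TBST, then probed overnight at 4 °C with primary antibodies (1:1000) and HRP secondaries. Detected by ECL, with β-actin as loading control.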

[3] = test system: CEM-DNR; assay: Cytotoxicity against daunorubicin resistant human CEM-DNR cells assessed as reduction in cell viability measured after 72 hrs by MTS assay; type: functional, cell-based
[4] = Microsomal stability in human liver microsomes assessed as parent compound remaining at 2 uM in the presence of NADPH measured after 60 mins by RF-MS analysis; type: ADME, Microsome; details: read-out: Stability
How it was run: (§2)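 Human liver microsomes incubated with compound in the presence of NADPH cofactor to assess phase I oxidation. Intrinsic clearance was derived from the decline of the parent compound.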

[5] = test system: CCRF-CEM; assay: Induction of apoptosis in human CCRF-CEM cells assessed as activation of caspase 9 at 5 times IC50 measured after 24 hrs by western blot analysis; type: functional, cell-based; how it was run: as §1
[6] = Apparent permeability of the compound in human Caco2 cells assessed as recovery rate at pH 7.4 at 10 micromol/L measured after 1 hr by RF-MS analysis; type: ADME, cell-based; details: Caco-2, pH 7.4, dose 10 µmol/L, read-out: Activity
[7] = test system: CCRF-CEM; assay: Induction of apoptosis in human CCRF-CEM cells assessed as early apoptotic cells at 5 times IC50 measured after 24 hrs by Annexin V-FITC/PI staining based flow cytometry analysis (Rvb= 1.6%); type: functional
[8] = Stability in human plasma assessed as parent compound remaining at 2 uM incubated for 120 mins by RF-MS analysis; type: ADME, cell-free; details: read-out: Stability
[9] = Cytotoxicity against human HCT116 p53-null cells assessed as reduction in cell viability measured after 72 hrs by MTS assay; type: functional, cell-based
[10] = test system: CCRF-CEM; assay: Inhibition of RNA synthesis in human CCRF-CEM cells at IC50 by […] incorporation assay (Rvb= 36.54%); type: functional; design: scale not given: the % may be the effect or the level left
[11] = test system: BJ; assay: Cytotoxicity against human BJ cells assessed as reduction in cell viability measured after 72 hrs by MTS assay; type: cell-based
[12] = test system: CCRF-CEM; assay: Induction of apoptosis in human CCRF-CEM cells assessed as late apoptotic cells at IC50 measured after 24 hrs by Annexin V-FITC/PI staining based flow cytometry analysis (Rvb= 1.4%); type: functional
[13] = test system: MRC5; assay: Cytotoxicity against human MRC5 cells assessed as reduction in cell viability measured after 72 hrs by MTS assay; type: cell-based; details: MRC5, 72 h
[14] = test system: CCRF-CEM; assay: Cell cycle arrest in human CCRF-CEM cells assessed as accumulation of cells at S phase at IC50 measured after 24 hrs by propidium iodide staining based flow cytometry analysis (Rvb= 38.17%); type: functional
[15] = test system: CCRF-CEM; assay: Cell cycle arrest in human CCRF-CEM cells assessed as accumulation of cells at S phase at 5 times IC50 measured after 24 hrs by propidium iodide staining based flow cytometry analysis (Rvb= 38.17%); type: functional
[16] = test system: CCRF-CEM; assay: Induction of cell cycle arrest in human CCRF-CEM cells assessed as upregulation of p21 protein expression at 5 times IC50 measured after 24 hrs by western blot analysis; type: functional, cell-based; how it was run: as §1
[17] = Stability in human plasma assessed as parent compound remaining at 2 uM incubated for 30 mins by RF-MS analysis; type: ADME, cell-free; details: read-out: Stability
[18] = test system: CCRF-CEM; assay: Induction of apoptosis in human CCRF-CEM cells assessed as dead cells at IC50 measured after 24 hrs by Annexin V-FITC/PI staining based flow cytometry analysis (Rvb= 0.3%); type: functional
How it was run: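 They were washed in ice-cold PBS and incubated with Annexin V-FITC plus PI for 20 min at room temperature in the dark. Cells were then pelleted and resuspended in binding buffer (10 mmol/L HEPES/NaOH pH 7.4, 140 mmol/L NaCl, 2.5 mmol/L CaCl2). Read on a FACSAria II, ≥10,000 cells per sample.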

[19] = test system: CCRF-CEM; assay: Cell cycle arrest in human CCRF-CEM cells assessed as accumulation of cells at G2/M phase at 5 times IC50 measured after 24 hrs by propidium iodide staining based flow cytometry analysis (Rvb= 21.62%); type: functional
[20] = Efflux ratio of apparent permeability across basolateral to apical side to apparent permeability across apical to basolateral side in human Caco2 cells at pH 7.4 at 10 micromol/L measured after 2 hrs by RF-MS analysis; type: ADME, cell-based; details: Caco-2, pH 7.4, dose 10 µmol/L
How it was run: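 Efflux ratio is Papp(B→A)/Papp(A→B) from bidirectional transport across Caco-2 (2 h) or MDCK-MDR1 (1 h) monolayers. Compound was dosed in HBSS pH 7.4 and quantified by RapidFire MS/MS. Run in duplicates. ER > 2 was taken as a potential P-gp substrate.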

[21] = Cytotoxicity against paclitaxel resistant human K562-Tax cells assessed as reduction in cell viability measured after 72 hrs by MTS assay; type: functional, cell-based
[22] = test system: CCRF-CEM; assay: Cell cycle arrest in human CCRF-CEM cells assessed as accumulation of cells at G2/M phase at IC50 measured after 24 hrs by propidium iodide staining based flow cytometry analysis (Rvb= 21.62%); type: functional
[23] = test system: CCRF-CEM; assay: Cell cycle arrest in human CCRF-CEM cells assessed as accumulation of cells at G0/G1 phase at IC50 measured after 24 hrs by propidium iodide staining based flow cytometry analysis (Rvb= 40.20%); type: functional
[24] = test system: K562; assay: Cytotoxicity against human K562 cells assessed as reduction in cell viability measured after 72 hrs by MTS assay; type: functional, cell-based; details: K562, 72 h
[25] = test system: CCRF-CEM; assay: Induction of apoptosis in human CCRF-CEM cells assessed as induction of PARP cleavage at 5 times IC50 measured after 24 hrs by western blot analysis; type: functional, cell-based; how it was run: as §1
[26] = Apparent permeability of the compound in dog MDCK-MDR1 cells at pH 7.4 at 10 micromol/L measured after 1 hr by RF-MS analysis; type: ADME, cell-based, Canis lupus familiaris; details: MDCK-MDR1, pH 7.4, dose 10 µmol/L
How it was run: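 Caco-2 and MDCK-MDR1 cells grown on polyester Transwell filters (0.4 and 1 µm pores) in DMEM pH 7.4 with 10% FBS; monolayer integrity checked by Lucifer Yellow rejection. Cells washed and pre-equilibrated 1 h in HBSS pH 7.4, then dosed with compound in HBSS pH 7.4. Incubation was 1 h for MDCK and 2 h for Caco-2. Samples lyophilized and quantified by RapidFire MS/MS with internal standard. Duplicates. Papp = (dQ/dt)/(C0·A).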

[27] = test system: HCT-116; assay: Cytotoxicity against human HCT-116 cells assessed as reduction in cell viability measured after 72 hrs by MTS assay; type: functional, cell-based; details: HCT-116, 72 h
[28] = test system: CCRF-CEM; assay: Inhibition of DNA synthesis in human CCRF-CEM cells at 5 times IC50 by BrdU incorporation assay (Rvb= 41.56%); type: functional; design: scale not given: the % may be the effect or the level left
[29] = Microsomal stability in human liver microsomes assessed as parent compound remaining at 2 uM in the presence of NADPH measured after 30 mins by RF-MS analysis; type: ADME, Microsome; details: read-out: Stability; how it was run: as §2

## C=C(/C=C/c1ccc([N+](=O)[O-])cc1)[C@@H]1CC[C@]2(C(=O)O)CC[C@]3(C)[C@H](CC[C@@H]4[C@@]5(C)CC[C@H](O)C(C)(C)[C@@H]5CC[C@]43C)[C@@H]12
[1]
  Activity: 2.9%
[2]
  Activity: inactive
[3]
  pIC50: 4.64
[4]
  remaining at 1 h, 2 µM: 53.5%
[5]
  Activity: Active
[6]
  recovery at 1 h, 10 µM: 58.5%
[7]
  Activity: 17.6%
[8]
  remaining at 2 h, 2 µM: 71.5%
[9]
  pIC50: 4.80
[10]
  Activity: 34.98%
[11]
  pIC50: 4.61
[12]
  Activity: 4.9%
[13]
  pIC50: 4.72
[14]
  Activity: 28.44%
[15]
  Activity: 57.61%
[16]
  Activity: Active
[17]
  remaining at 0.5 h, 2 µM: 79.1%
[18]
  Activity: 1.8%
[19]
  Activity: 12.81%
[20]
  efflux ratio at 2 h, 10 µM: 2.5
[21]
  pIC50: 4.63
[22]
  Activity: 23.16%
[23]
  Activity: 48.4%
[24]
  pIC50: 4.94
[25]
  Activity: Active
[26]
  Papp at 1 h, 10 µM: 0.43 ×10⁻⁶ cm/s
[27]
  pIC50: 4.73
[28]
  Activity: 3.06%
[29]
  remaining at 0.5 h, 2 µM: 78.5%

## C=C(/C=C/c1cccc(Cl)c1)[C@@H]1CC[C@]2(C(=O)O)CC[C@]3(C)[C@H](CC[C@@H]4[C@@]5(C)CC[C@H](O)C(C)(C)[C@@H]5CC[C@]43C)[C@@H]12
[1]
  Activity: 1.5%
[2]
  Activity: inactive
[3]
  pIC50: 4.59
[4]
  remaining at 1 h, 2 µM: 81.5%
[5]
  Activity: Active
[6]
  recovery at 1 h, 10 µM: 42.1%
[7]
  Activity: 5.3%
[8]
  remaining at 2 h, 2 µM: 77.7%
[9]
  pIC50: 4.82
[10]
  Activity: 18.97%
[11]
  pIC50: < 4.30
[12]
  Activity: 4.6%
[13]
  pIC50: 4.49
[14]
  Activity: 42.75%
[15]
  Activity: 37.93%
[16]
  Activity: Active
[17]
  remaining at 0.5 h, 2 µM: 87.9%
[18]
  Activity: 1.4%
[19]
  Activity: 12.28%
[20]
  efflux ratio at 2 h, 10 µM: 2.64
[21]
  pIC50: 4.59
[22]
  Activity: 14.39%
[23]
  Activity: 42.87%
[24]
  pIC50: 4.56
[25]
  Activity: Active
[26]
  Papp at 1 h, 10 µM: 22.4 ×10⁻⁶ cm/s
[27]
  pIC50: 4.79
[28]
  Activity: 0.4%
[29]
  remaining at 0.5 h, 2 µM: 92.4%
